≈ marks a conversion by molar mass, not a printed value.
Columns and labels:
[1] = Aqueous solubility in phosphate buffer at pH 7.4; assay type: physicochemical
How it was run: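 Thermodynamic solubility by the Avdeef–Testa approach. About 1 mg of ground compound went into 1.0 mL of 1/15 M phosphate buffer (pH 7.4) […], shaken 48 h at 25 °C, then filtered (0.22 µm). Filtrate was diluted in DMF and quantified by reversed-phase HPLC-UV (263–288 nm) against a calibration curve.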

[2] = target: T1, Aryl hydrocarbon receptor (Homo sapiens, UniProt P35869); assay: Agonist activity at aryl hydrocarbon receptor in human MCF7 cells after 24 hrs CYP1A1-dependent EROD assay; assay type: functional, cell-based
T1 sequence (P35869 whole entry): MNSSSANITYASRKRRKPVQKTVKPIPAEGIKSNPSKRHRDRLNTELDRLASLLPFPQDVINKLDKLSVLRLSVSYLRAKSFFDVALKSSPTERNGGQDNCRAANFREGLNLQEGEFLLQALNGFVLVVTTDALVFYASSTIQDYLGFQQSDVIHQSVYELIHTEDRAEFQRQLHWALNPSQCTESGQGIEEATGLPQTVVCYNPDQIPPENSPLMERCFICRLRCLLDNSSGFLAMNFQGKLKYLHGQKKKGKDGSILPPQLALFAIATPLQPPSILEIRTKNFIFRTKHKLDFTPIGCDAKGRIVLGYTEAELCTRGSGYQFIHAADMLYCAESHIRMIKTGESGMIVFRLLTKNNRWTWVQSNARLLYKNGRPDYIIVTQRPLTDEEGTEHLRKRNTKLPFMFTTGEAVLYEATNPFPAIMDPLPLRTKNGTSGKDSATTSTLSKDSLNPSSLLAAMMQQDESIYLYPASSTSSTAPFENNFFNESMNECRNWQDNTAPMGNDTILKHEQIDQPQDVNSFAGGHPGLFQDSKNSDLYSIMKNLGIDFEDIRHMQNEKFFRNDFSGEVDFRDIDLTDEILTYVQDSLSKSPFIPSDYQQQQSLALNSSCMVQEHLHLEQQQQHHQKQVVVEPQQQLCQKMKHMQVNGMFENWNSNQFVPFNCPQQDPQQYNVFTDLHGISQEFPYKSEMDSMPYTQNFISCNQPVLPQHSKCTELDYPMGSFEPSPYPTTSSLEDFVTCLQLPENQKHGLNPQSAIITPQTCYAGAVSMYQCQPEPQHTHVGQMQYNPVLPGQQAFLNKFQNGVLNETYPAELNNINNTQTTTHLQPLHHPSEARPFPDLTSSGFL
How it was run: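 MCF-7 cells in high-glucose D-MEM with 10% FBS, plated at 5×10^5 cells/mL, settled 4.5 h at 37 °C, then exposed to compound (3% DMSO in added portion) for 24 h. Washed cells were given ethoxyresorufin, dicoumarol and NADPH in PBS for 150 min at 37 °C. Triplicate; EC50 derived.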

[3] = Thermodynamic aqueous solubility in equal volume of ethyl alcohol and 1/15M phosphate buffer at pH 7.4; assay type: physicochemical; conditions: 1:1 (v/v) ethyl alcohol / 1/15 M phosphate buffer
How it was run: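 About 1 mg solid ground in agate mortar, suspended in 1.0 mL of a 1:1 mix of 1/15 M phosphate buffer (pH 7.4) and EtOH, shaken 48 h at 25 °C. Filtered (0.22 µm), filtrate diluted in DMF, quantified by reversed-phase C18 HPLC with UV at 263–288 nm against a calibration curve, corrected for dilution.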

MCF7 = assay: Toxicity in human MCF7 cells assessed as effect on cell viability after 24 hrs; assay type: cell-based; conditions: mcf7, 24 h
How it was run: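 Same MCF-7 plating and 24 h compound exposure as the EROD assay. Medium was then removed, cells were detached with 0.25% trypsin/EDTA and counted.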

[4] = phosphate buffer, read-out: solubility

solubility [1, 4] | solubility ([1]; buffer) | EC50 [2] | solubility thermodynamic [3] | SMILES | Activity (MCF7)
 |  | > 10000 nM | 1270 µg/mL (≈ 4230 µM) | Cc1cccc(C)c1-c1cc(=O)c2c(ccc3ccccc32)o1 | Non-toxic
 |  | 330 nM | 153 µg/mL (≈ 527 µM) | O=c1cc(-c2ccccc2F)oc2ccc3ccccc3c12 | Non-toxic
 |  | 200 nM | 248 µg/mL (≈ 804 µM) | O=c1cc(-c2c(F)cccc2F)oc2ccc3ccccc3c12 | Non-toxic
 |  | > 10000 nM | 262 µg/mL (≈ 915 µM) | Cc1ccccc1-c1cc(=O)c2c(ccc3ccccc32)o1 | Non-toxic

The next lines start with the compound.

SMILES | solubility [1, 4] | solubility ([1]; buffer) | EC50 [2] | solubility thermodynamic [3] | Activity (MCF7)
O=C(NC[C@H](NS(=O)(=O)c1ccccc1)C(=O)O)c1ccc(N2CCC(NC3=NCCCN3)CC2)cc1 | < 0.1 µg/mL |  |  |  | 
O=C(NC[C@H](NS(=O)(=O)c1ccccc1)C(=O)O)c1ccc(N2CCC(NC3=NCCCN3)CC2)c(F)c1 |  | 0.6 µg/mL (≈ 1.1 µM) |  |  | 
O=C(NC[C@H](NS(=O)(=O)c1ccccc1)C(=O)O)c1ccc(N2CCC[C@H](N=C3NCCCN3)C2)cc1 |  | 3.5 µg/mL (≈ 6.62 µM) |  |  | 
COc1ccccc1-c1cc(=O)c2c(ccc3ccccc32)o1 |  |  | 270 nM | 45.8 µg/mL (≈ 151 µM) | Non-toxic
O=c1cc(-c2ccccn2)oc2ccc3ccccc3c12 |  |  | 450 nM | 299 µg/mL (≈ 1090 µM) | Non-toxic
O=c1cc(-c2ccccc2)oc2ccc3ccccc3c12 [BETA-NAPHTHOFLAVONE] | < 0.15 µg/mL |  |  | 84.6 µg/mL (≈ 311 µM) | Non-toxic
